The text below walks through data of ChEMBL document CHEMBL4616669, “Bioisosteric Replacement of Arylamide-Linked Spine Residues with N-Acylhydrazones and Selenophenes as a Design Strategy to Novel Dibenzosuberone Derivatives as Type I 1/2 p38α MAP Kinase Inhibitors” (J Med Chem, 2020).

For data set [1], the target named is T1, Mitogen-activated protein kinase 14 (Homo sapiens, UniProt Q16539). Description: Inhibition of p38alpha MAPK (unknown origin) assessed as target residence time using ATF2 as substrate preincubated for 1 hr followed by jump dilution in presence of substrate and measured every 3 mins for 4 hrs by TR-FRET assay. Background: In TR-FRET formats the signal depends on donor and acceptor labels being close together.
T1 sequence (Q16539 whole entry): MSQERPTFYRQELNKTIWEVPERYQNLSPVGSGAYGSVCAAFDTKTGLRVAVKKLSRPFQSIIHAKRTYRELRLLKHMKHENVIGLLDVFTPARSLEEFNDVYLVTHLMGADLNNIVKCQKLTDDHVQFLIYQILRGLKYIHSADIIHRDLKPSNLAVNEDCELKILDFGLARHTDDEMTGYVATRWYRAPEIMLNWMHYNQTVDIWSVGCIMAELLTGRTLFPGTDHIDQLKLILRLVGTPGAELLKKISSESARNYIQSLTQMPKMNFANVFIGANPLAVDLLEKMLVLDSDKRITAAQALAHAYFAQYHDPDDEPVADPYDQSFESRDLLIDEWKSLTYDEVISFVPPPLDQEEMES

Data set [2] has as its target T1, Mitogen-activated protein kinase 14. The data set can be described thus: Inhibition of recombinant human full-length N-terminal GST-tagged p38alpha MAPK expressed in baculovirus infected Sf9 insect cells using p38 peptide as substrate preincubated for 15 mins followed by substrate addition and measured after 60 mins by ADP-glo assay. Background: ADP-Glo turns the ADP formed in a reaction into a luminescent signal.

Data set [3] has the same target. The data set can be described thus: Inhibition of NanoBRET kinase tracer K4 binding to full-length human C-terminal NanoLuc-tagged p38alpha MAPK expressed in HEK293T cells incubated for 2 hrs by NanoBRET NanoGlo substrate based NanoBRET assay. It is filed as cell-based, HEK-293T. A digest of the protocol:
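Cellular reporter-displacement NanoBRET format, run in intact cells where the competing substrate ATP is present at cellular concentrations. The result is reported as an IC50.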
(In general: In BRET a luciferase serves as donor, and the signal depends on an acceptor being close.)

Data set [4] has the same target. The data set can be described thus: Inhibition of p38alpha MAPK in human whole blood assessed as reduction in LPS-induced TNFalpha production preincubated for 2.5 hrs followed by LPS stimulation by ELISA. In kind it is tissue-based.
Data set [5] in a line: Drug metabolism in human liver microsomes assessed as oxidation at 100 uM measured after 180 mins in presence of NADPH generating system by LC-MS/MS analysis. To be noted: 3 h. In kind it is ADME, Microsome.
Data set [6] can be described thus: Stability of the compound in human liver microsomes at 100 uM measured after 180 mins in presence of NADPH generating system by LC-MS/MS analysis. It is filed as ADME, Microsome. To be noted: 3 h.

Take `O=C1c2ccc(Nc3ccc(F)cc3F)cc2CCc2ccc(OC[C@H](O)CO)cc21`: in data set [1], the TIME amounted to 0.0244 h.
With `O=C(NCCN1CCOCC1)c1ccc2c(c1)C(=O)c1ccc(Nc3ccc(F)c(/C=N/NC(=O)c4ccc[se]4)c3)cc1CC2`, the concentration for half-maximal inhibition (IC50) in data set [2] worked out at 16 nM; in data set [3] it was 30.4 nM; in data set [4] it was 490 nM. The TIME in data set [1] turned out to be 0.281 h.
With `O=C(NCCN1CCOCC1)c1ccc2c(c1)C(=O)c1ccc(Nc3ccc(F)c(/C=N/NC(=O)c4cccs4)c3)cc1CC2`, the 50% inhibitory concentration (IC50) in data set [2] stood at 29.7 nM; in data set [3], 15.5 nM; in data set [4] it was 276 nM. For the same molecule, the TIME in data set [1] was determined as 0.372 h.
As to `O=C(NCCN1CCOCC1)c1ccc2c(c1)C(=O)c1ccc(Nc3ccc(F)c(NC(=O)c4cccs4)c3)cc1CC2`, the IC50 in data set [2] came to 12 nM; in data set [4], 43 nM. For the same molecule, the TIME in data set [1] was found to be 0.207 h.
In the case of `O=C(NCCN1CCOCC1)c1ccc2c(c1)C(=O)c1ccc(Nc3ccc(F)c(NC(=O)c4ccccc4)c3)cc1CC2`, in data set [1], the TIME stood at 0.0511 h.
Turning to `O=C(NCCN1CCOCC1)c1ccc2c(c1)C(=O)c1ccc(Nc3ccc(F)c(NC(=O)c4ccc[se]4)c3)cc1CC2`, the figures for the half-inhibitory concentration (IC50) in data set [2], in data set [3] and in data set [4] were 24.6 nM, 4.9 nM and 101 nM, respectively. Further, the TIME in data set [1] was determined as 0.443 h. Moreover, the Drug metabolism entry in data set [5] is “Metabolite_Notdetected”.
As to `O=C(NCCN1CCOCC1)c1ccc2c(c1)C(=O)c1ccc(Nc3ccc(F)c(/C=N/NC(=O)c4ccccc4)c3)cc1CC2`, the values for the IC50 in data set [2], in data set [3] and in data set [4] were 19.7 nM, 6.3 nM and 47 nM, respectively. Further, in data set [1], the TIME is 0.231 h. Also, the Stability result in data set [6] is “Stable”. For the same molecule, the Drug metabolism result in data set [5] is given as “Metabolite_Notdetected”.

By IC50 is commonly meant the concentration needed to halve the response being measured.
